Laboratory results: ChEMBL document CHEMBL3244246, “2-Substituted derivatives of 9-alpha-D-arabinofuranosyladenine and 9-alpha-D-arabinofuranosyl-8-azaadenine” (J Med Chem, 1977)
Activity calls are given as the source filed them. The calls are words filed in the database; no cut-off is given here.

What was measured:
Human alphaherpesvirus 1 = assay: Antiviral activity against Herpes simplex virus 1 HF infected in human Hep2 cells assessed as inhibition of virus-induced cytopathogenicity measured at 4 days post-virus infection by Microtest 2 plate based microscopic analysis; type: functional, organism-based; conditions: HEp-2
Method in brief: (§1)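 Cells pregrown in microplates in BME (double vitamins/amino acids, 5% FBS). Medium replaced with compound-containing medium plus virus giving 32 CCID50 per well. Seven concentrations, half-log steps from cytotoxic to noncytotoxic, in triplicate. Cell, virus and cytotoxicity controls run alongside. Incubated 37 °C; cpe reduction judged microscopically at 4 days. Virus rating (VR) derived from cpe inhibition and cytotoxicity.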

Human alphaherpesvirus 3 = assay: Antiviral activity against Varicella zoster virus Ellen infected in human WI-38 cells assessed as inhibition of virus-induced cytopathogenicity measured at 7 days post-virus infection by […] microscopic analysis; type: functional, organism-based
Method in brief: (§2)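 Diploid human embryonic lung fibroblasts, 7-day-old monolayers in tubes, MEM plus 2% fetal bovine serum. Compound added in fresh medium (triplicate), then ~32 CCID50 virus per culture. Incubated 37 °C; medium replaced with fresh drug-containing medium at 48 h and again 48 h later. Cytotoxicity, virus and cell controls included. Cpe scored microscopically at day 7; virus rating (VR) calculated from cpe inhibition and drug cytotoxicity.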

Cytomegalovirus = assay: Antiviral activity against Cytomegalovirus AD 169 infected in human WI-38 cells assessed as inhibition of virus-induced cytopathogenicity measured at 7 days post-virus infection by […] microscopic analysis; type: functional, organism-based; method in brief: as §2
Human adenovirus 2 = assay: Antiviral activity against Human adenovirus 2 Adenoid-6 infected in human KB cells assessed as inhibition of virus-induced cytopathogenicity measured at 4 days post-virus infection by Microtest 2 plate based microscopic analysis; type: functional, organism-based; method in brief: as §1
[1] = system: Respiratory syncytial virus; assay: Antiviral activity against Respiratory syncytial virus Long infected in human Hep2 cells assessed as inhibition of virus-induced cytopathogenicity measured at 4 days post-virus infection by Microtest 2 plate based microscopic analysis; type: functional, organism-based; conditions: HEp-2; method in brief: as §1
Human rhinovirus 1A = assay: Antiviral activity against Human rhinovirus 1A 2060 infected in human KB cells assessed as inhibition of virus-induced cytopathogenicity measured at 4 days post-virus infection by Microtest 2 plate based microscopic analysis; type: functional, organism-based
Method in brief: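 Rhinovirus in KB cells under BME with 5% fetal bovine serum, challenged at 32 CCID50 per well alongside compound. Seven half-log concentrations spanning cytotoxic to noncytotoxic, triplicate. Cell, virus and drug-cytotoxicity controls included. Plates sealed, held at 33 °C. Cpe reduction examined microscopically after 4 days; virus rating (VR) computed from cpe inhibition and cytotoxicity.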

[2] = Virus rating for antiviral activity against Herpes simplex virus 1 HF infected in human Hep2 cells assessed as inhibition of virus-induced cytopathic effect taking into account cytotoxicity against human Hep2 cells

Compound | inhibition (Human alphaherpesvirus 1) | inhibition (Human alphaherpesvirus 3) | inhibition (Cytomegalovirus) | inhibition (Human adenovirus 2) | inhibition [1] | inhibition (Human rhinovirus 1A) | virus rating [2]
NNc1nc(N)c2ncn([C@H]3O[C@H](CO)[C@@H](O)[C@@H]3O)c2n1 | inactive | inactive | inactive | inactive | inactive | inactive | 
COc1nc(N)c2ncn([C@H]3O[C@H](CO)[C@@H](O)[C@@H]3O)c2n1 | inactive | inactive | inactive | inactive | inactive | inactive | 
Nc1ncnc2c1ncn2[C@H]1O[C@H](CO)[C@@H](O)[C@@H]1O |  |  |  |  |  |  | 0.6
CSc1nc(N)c2ncn([C@H]3O[C@H](CO)[C@@H](O)[C@@H]3O)c2n1 | inactive | inactive | inactive | inactive | inactive | inactive | 
CS(=O)(=O)c1nc(N)c2nnn([C@H]3O[C@H](CO)[C@@H](O)[C@@H]3O)c2n1 | inactive | inactive | inactive | inactive | inactive | inactive | 
[N-]=[N+]=Nc1nc(N)c2nnn([C@H]3O[C@H](CO)[C@@H](O)[C@@H]3O)c2n1 | inactive | inactive | inactive | inactive | inactive | inactive | 
CSc1nc(N)c2nnn([C@H]3O[C@H](CO)[C@@H](O)[C@@H]3O)c2n1 | inactive | inactive | inactive | inactive | inactive | inactive | 
NNc1nc(N)c2nnn([C@H]3O[C@H](CO)[C@@H](O)[C@@H]3O)c2n1 | inactive | inactive | inactive | inactive | inactive | inactive | 
Nc1ncnc2c1nnn2[C@H]1O[C@H](CO)[C@@H](O)[C@@H]1O |  |  |  |  |  |  | 1
COc1nc(N)c2nnn([C@H]3O[C@H](CO)[C@@H](O)[C@@H]3O)c2n1 | inactive | inactive | inactive | inactive | inactive | inactive | 
